Source: PubChem BioAssay (several laboratories)
PERK inh: blocks human PERK kinase; CHO PERK-DD fusion, SEAP luminescence translation reporter; AID 1416; hit rate 0.17% among 220,000; Q9NZJ5; inhibition, % at 5.6 µM;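 active = inhibition above the mean inhibition of all tested compounds plus 3 SD, set separately per screening campaign, cut at about 2.9% in these data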;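 note: PERK kinase domain activated by AP20187 dimerizer at 100 nM; 0% = DMSO with dimerizer and 100% = rapamycin at 8.4 µM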
Mdm2 ligase inh: Mdm2 E3 ligase (human) inhibition; signal enhancement, % at 5 µM; cell-based MDM2 ubiquitination luciferase reporter, 2 h; 0 = plate control, 100 = twice control, blank-subtracted; hit rate 0.11% among 210,000; Q00987; AID 1230;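 active = signal enhancement of 30% or more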;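 note: luminescence tracks abundance of the self-degrading MDM2-luciferase fusion protein; higher signal means inhibition of MDM2 E3 ligase activity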
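Buffer or medium: Cells held in DMEM | Assay system: Stable mammalian line carrying autodegrading MDM2–luciferase fusion reporter | Quantity: 2000 cells/well | Times: 4 h settle plus 2 h compound, 37 °C | Doses: One concentration, 5 µM, with 0.2% DMSO | Technique: Luminescence with SteadyLite reagent, 15 min at room temperature | Benchmarks: Plate controls and plate blanks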
NF-kB neuron act: compounds increasing NF-kB expression in human neuronal cells. AID 1239. NF-kB reporter expression; hits give high values. hit rate 1.6% among 190,000. fold change at 12.5 µM; in the data active = fold change above about 3.3
AHR activator: activators of human aryl hydrocarbon receptor; P35869; AHR-responsive luciferase reporter cells, luminescence; activation, % at 5 µM; hit rate 2.5% among 320,000; AID 2796; in the data active = activation above about 47%;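 note: 0% = vehicle wells and 100% = reference agonist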
Target sequence (P35869 whole entry, looked up): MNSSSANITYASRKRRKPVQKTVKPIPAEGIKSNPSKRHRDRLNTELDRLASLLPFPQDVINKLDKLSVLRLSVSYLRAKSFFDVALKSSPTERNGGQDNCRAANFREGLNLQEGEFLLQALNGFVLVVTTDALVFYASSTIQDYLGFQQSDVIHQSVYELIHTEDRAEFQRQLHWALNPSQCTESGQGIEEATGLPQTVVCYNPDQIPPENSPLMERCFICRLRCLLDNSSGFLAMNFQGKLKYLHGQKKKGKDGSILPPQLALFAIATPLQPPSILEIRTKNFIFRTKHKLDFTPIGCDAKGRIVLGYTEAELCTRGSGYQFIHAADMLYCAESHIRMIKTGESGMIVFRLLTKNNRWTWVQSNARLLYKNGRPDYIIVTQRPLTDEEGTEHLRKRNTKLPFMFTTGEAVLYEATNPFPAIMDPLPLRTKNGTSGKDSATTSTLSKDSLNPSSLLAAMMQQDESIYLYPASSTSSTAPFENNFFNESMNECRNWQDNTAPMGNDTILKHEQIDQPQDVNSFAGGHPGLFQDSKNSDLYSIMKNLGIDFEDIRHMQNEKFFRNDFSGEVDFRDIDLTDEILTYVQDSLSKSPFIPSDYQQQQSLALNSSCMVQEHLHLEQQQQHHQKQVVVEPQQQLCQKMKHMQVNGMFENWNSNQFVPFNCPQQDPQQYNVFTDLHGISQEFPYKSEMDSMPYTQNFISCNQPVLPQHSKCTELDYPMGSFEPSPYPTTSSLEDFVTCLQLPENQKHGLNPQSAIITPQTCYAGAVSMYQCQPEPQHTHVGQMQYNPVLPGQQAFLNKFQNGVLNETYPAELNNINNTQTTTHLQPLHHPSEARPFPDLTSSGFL
STAT1 act: activators of IFN-gamma induced STAT1 signaling | NIH 3T3 STAT1-luciferase reporter, luminescence; 100% = IFN-gamma alone, no compound | activation (% of control), % at 5.5 µM | hit rate 2.6% among 200,000 | AID 932;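 active = activation above the screen-wide mean activation plus 3 SD, cut at about 130% in these data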;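 note: raw ratio to IFN-gamma control signal so 100% means no change and 0% no light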
APP 5'UTR act: APP 5'UTR luciferase reporter activation | SH-SY5Y APP 5'UTR luciferase reporter, luminescence; zero percent = DMSO vehicle wells | activation, % at 2 µM | hit rate 1% among 190,000;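 active = activation above a set limit, based on mean plus 3 SD of controls, cut at about 140% in these data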
* marks the source's active call; other numbers are inactive results; . = no result shown. The list is not random: actives were taken first. Their share in the collection is about 4.5%.

SMILES	PERK inh	Mdm2 ligase inh	NF-kB neuron act	AHR activator	STAT1 act	APP 5'UTR act
COc1ccc(C(=O)Nc2nnc(C(F)(F)F)s2)cc1	0.2	-7.3	2.3	58.6*	115.6	68.8
CCOc1ccccc1C(=O)Nc1cccc2cccnc12	.	.	.	74.4*	.	.
Oc1[nH]c2ccccc2c1N=Nc1cccc(Cl)c1	.	.	.	41.1	.	.
Cc1nnsc1C(=O)N/N=C/c1ccc(OC(F)(F)F)cc1	0.4	-28.4	1.17	10.9	95.0	-0.2
Cc1nn(-c2ccccc2)c(Cl)c1C(=O)OCC(=O)N(C)c1c(N)n(Cc2ccccc2)c(=O)[nH]c1=O	.	.	.	6.0	.	.
Cc1cc(C)cc(Nc2cc(C)nc3nc(C)nn23)c1	0.7	-18.4	1.06	51.1*	95.5	1.9
Cc1onc(CO)c1C(=O)Nc1nccs1	0.2	-7.6	1.33	-0.7	109.6	2.4
COc1ccccc1CN(CC(=O)NCc1ccc(F)cc1)C(=O)c1csnn1	.	.	.	-0.2	.	.
COc1cccc(/C=N/Nc2nc(Nc3ccc([N+](=O)[O-])cc3)nc(N3CCCC3)n2)c1O	0.1	-22.4	0.47	47.5*	78.8	-42.6
Nc1[nH]n(-c2ccccc2)c(=O)c1N=Nc1ccc2ncsc2c1	0.6	-16.0	.	56.4*	.	.
COc1ncnc(OC)c1S(=O)(=O)Nc1ccc(C(F)(F)F)cc1	.	.	.	2.2	.	.
c1ccc2c(Nc3nc(-c4ccncc4)nc4ccccc34)cccc2c1	0.7	-1.3	.	51.4*	.	.
CCCn1c(NC(=O)c2ccc(Br)cc2)nc2ccccc21	0.9	-11.9	1.32	13.4	111.9	4.9
Nc1nc2nccc(-c3cccnc3)n2n1	0.6	-1.7	1.31	13.2	102.4	5.5
O=C(O)CC1(CC(=O)Nc2ccc(Oc3cccc(C(F)(F)F)c3)nc2)CCCC1	2.8	-11.5	.	-0.8	.	.
CCc1ccc(Oc2cc(C)nc(N)n2)cc1	0.6	-0.7	3.31*	14.8	131.9*	77.1
COc1ccc(NC(=O)C(NC(C)=O)C(=O)Nc2ccc(F)cc2)cc1 (stereo unspecified)	.	.	.	2.8	.	.
O=C(O)CCc1n[nH]c(=S)[nH]c1=O	1.1	-27.1	0.85	-1.1	103.3	-14.2
CC1CC(C)CN(C(=O)c2ccc(-c3ccc([N+](=O)[O-])cc3)o2)C1 (stereo unspecified)	.	.	.	-0.1	.	.
Cc1ccc(S(=O)(=O)N(C)c2ccc(OCC(=O)Nc3nc4ccccc4s3)cc2)cc1	-0.9	-8.6	0.66	20.9	91.5	25.6
Cc1ccc(-c2nnc(-c3ccccc3)o2)cc1	-0.1	-37.0	7.87*	7.7	127.9	132.6
CCOC(=O)c1cc(C(=O)NC(C)c2ccccc2)c(C)[nH]c1=O (stereo unspecified)	0.0	-3.2	1.03	-1.4	93.6	4.3
O=C(c1cccc([N+](=O)[O-])c1)N1CCOCC1	0.6	-9.1	1.27	5.3	97.9	15.3
COc1cc(OC)cc(C(=O)N[C@@H](CCSC)c2nc3ccccc3[nH]2)c1	0.1	-19.6	1.11	1.6	93.5	15.0
CCOC(=O)c1c(C)n(C)c2ccc(OC)c(NC(=O)CN3CCSCC3)c12	-0.5	-14.1	0.75	7.0	97.0	4.2
SMILES	PERK inh	Mdm2 ligase inh	NF-kB neuron act	AHR activator	STAT1 act	APP 5'UTR act
CN(C)c1ccc(/C=C2/NC(=O)NC2=O)cc1	0.2	-21.4	1.4	108.3*	99.3	10.9
Cn1ncc(Br)c1NC(=O)Nc1ccc(Cl)cc1	.	.	.	2.7	.	.
Cc1n[nH]c(=S)n1/N=C/c1ccc(-c2ccccc2[N+](=O)[O-])o1	1.0	-6.3	1.21	60.1*	105.5	14.2
CCOc1ccc(N2CC(C(=O)OC)CC2=O)cc1 (stereo unspecified)	0.3	-1.7	1.17	3.1	104.1	-6.2
COc1cccc(N/C(N)=N/c2nc(C(F)(F)F)cc(C(F)(F)F)n2)c1	1.7	-0.1	1.15	18.2	116.0	21.0
CCOC(=O)Cn1cc(C#N)c2cccc(CC)c21	3.3*	-42.5	1.13	1.2	107.1	-6.6
COc1cccc(OC)c1-c1nn2c(-c3cc(-c4ccccc4)n[nH]3)nnc2s1	-0.6	-9.8	1.11	94.0*	104.0	-7.5
Cc1cc(C)cc(OCC(=O)N/N=C/c2ccccn2)c1	1.6	.	.	12.9	.	.
COc1ccccc1-c1nc(-c2ccc(Br)cc2)no1	-0.9	-1.1	4.66*	64.4*	135.3*	162.5*
O=C(COc1ccc(F)cc1)N1CCC(c2ccccc2)C1 (stereo unspecified)	0.2	4.0	2	7.6	135.8*	47.1
CCOC(=O)c1ccc(NC(=O)COc2ccccc2CNCCc2ccccc2)cc1	-1.1	-15.4	0.86	50.0*	100.9	-0.9
CCOc1ccc2nc(SCC(=O)N(C)C)[nH]c2c1	-0.1	-12.8	2.49	12.6	133.0*	39.0
COc1ccc(C(=O)NC(C)c2ccc(-n3ccnc3)cc2)c(OC)c1 (stereo unspecified)	.	.	.	54.1*	.	.
COc1ccccc1OCC(=O)N/N=C/c1cccc2cccnc12	.	.	.	4.6	.	.
O=C(Oc1ccc(Cl)c2cccnc12)c1cccc([N+](=O)[O-])c1	1.1	-1.7	0.75	24.0	102.5	8.1
CCSc1nc2ccccc2n1C(=O)/C=C/c1ccc(OC)c(OC)c1	1.3	64.6*	1.85	-1.5	95.5	-42.2
CC(C)n1c(O)c(/C=C2\C=NN=C2c2ccccc2)sc1=S	1.5	-10.2	.	63.6*	.	.
O=C(CNC(=O)c1ccccc1)N=Nc1c(O)[nH]c2ccc(Br)cc12	.	.	.	7.9	.	.
N#C/C(=C1\CCCN1)c1nc2ccccc2c(=O)[nH]1	0.2	7.2	0.98	15.2	99.8	8.2
COc1ccc(NC(=O)c2ccc(-c3nn(C)c(=O)c4ccccc34)cc2)cc1C(N)=O	1.0	.	.	-1.7	.	.
Cc1sc(N)nc1-c1ccc2c(c1)OCCO2	.	.	.	8.4	.	.
Cc1cc(C)nc(SCC(N)=O)n1	0.4	-14.0	.	0.2	.	.
CSc1nsc(N/N=C/c2ccccc2)c1C#N	-0.3	-5.8	2.05	60.0*	92.1	42.8
O=C1C(Cl)=C(Nc2ccc3cn[nH]c3c2)C(=O)c2ccccc21	0.1	.	.	70.3*	.	.
CCOC(=O)Cc1c(C)nc2c(-c3ccccc3)cnn2c1C	-0.9	-4.3	1.72	54.4*	118.2	27.0
SMILES	PERK inh	Mdm2 ligase inh	NF-kB neuron act	AHR activator	STAT1 act	APP 5'UTR act
COc1cccc(-c2nc(-c3ccccn3)no2)c1OC	0.3	6.8	1.69	7.4	136.2*	87.8
O=C(CCC(=O)N1CCOCC1)NCc1cccc(C(F)(F)F)c1	.	.	.	1.1	.	.
Cc1cccc(-c2noc(-c3cc4ccccc4oc3=O)n2)c1	1.3	-27.9	3.62*	2.2	116.9	7.0
CC(=O)N=C(N)Sc1nc2ccccc2[nH]1	0.7	-4.3	2.7	40.2	134.5*	63.2
COc1ccccc1C(=O)NNC(=O)c1cccc(Cl)c1	1.2	-11.4	3.62*	35.4	127.2	141.7*
Cc1nn(C)cc1C(=O)Nc1ccc2c(c1)OCCO2	.	.	.	47.5*	.	.
Cn1c(CNc2ccc(Cl)cc2)nnc1SCC#N	0.7	-17.4	1	59.0*	92.3	16.4
Cn1ccnc1SCc1cn2cc(Br)ccc2n1	0.0	-43.1	2.27	12.4	116.7	163.9*
